Most compounds without a hit are left out; they make up all but 3% or so of the library.
PLC-gamma1 inh – PLC-gamma1 enzyme inhibitors, primary screen, biochemical, fluorescence, purified enzyme. 1-phosphatidylinositol 4,5-bisphosphate phosphodiesterase gamma-1 (Homo sapiens), P19174. fluorogenic substrate. inhibition, % at 12.2 µM. 370,000 tested, 0.84% active; in the data active means inhibition above about 9.5%
KLK7 zymogen act – proKLK7 zymogen activators, primary screen, biochemical, fluorescence intensity | AID 652039, 2013 | activation, % at 7 µM | 370,000 tested, 0.9% active | purified proKLK7, EDANS-DABCYL substrate fluorescence; 100% is mature enzyme control, 0% vehicle;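 active means activation above the mean of all tested compounds plus 3 SD, computed per campaign excluding outliers beyond control limits, cut at about 13% in these data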
Tn6 DDE FP – inhibitors of Tn6 peptide binding to fibrin DD(E), primary screen, biochemical, fluorescence polarization, human fibrin, Tn6 probe; Fibrinogen beta chain (Homo sapiens), P02675; inhibition, % at 8.3 µM; 370,000 tested, 0.21% active; Fibrin DD(E) TRITC-Tn6 fluorescence polarization displacement; AID 720509, 2013;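 active means inhibition above a per-campaign cutoff: mean of compounds within control limits plus 3 SD, cut at about 15% in these data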;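 further: 0% = median of all compound wells on the plate and 100% = blocking peptide control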
PLC-beta3 inh – human PLC-beta3 inhibitors, primary screen, biochemical, fluorescence. inhibition, % at 12.2 µM. 370,000 tested, 0.18% active. 1-phosphatidylinositol 4,5-bisphosphate phosphodiesterase beta-3 (Homo sapiens), Q01970. Purified PLC-beta3, fluorogenic substrate. AID 720704, 2013; in the data active means inhibition above about 11%;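 further: 0% = median of compound wells on plate and 100% = full blocker control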
Tn7 DDE FP – inhibitors of Tn7 peptide binding to fibrin DD(E), primary screen, biochemical, fluorescence polarization, human fibrin, Tn7 probe; FP displacement of FITC-Tn7 peptide from fibrin DD(E); 0% = median of compound wells per plate; inhibition, % at 8.3 µM; 370,000 tested, 0.13% active; Fibrinogen beta chain (Homo sapiens), P02675;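 active means inhibition above the mean of compounds falling within the control limits plus 3 SD of them, cut at about 14% in these data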;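 further: 0% = plate median of compound wells and 100% = 10 µM Aha-Tn7 peptide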
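assay system = human clot-derived fibrin DD(E) complex | quantity = Fibrin-DD(E) at 2 µM final | timing = 10 min preincubation, 3 h with tracer, room temperature | signal = fluorescence polarization | measure = percent inhibition | benchmarks = high control wells with 10 µM unlabelled Aha-Tn7 peptide (full inhibition) | replicates = singlicate testing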
CendR NRP1 mod – modulators of CendR peptide binding to NRP-1, primary screen, biochemical, fluorescence polarization, uHTS | inhibition, % at 25 µM | 360,000 tested, 0.85% active | AID 602438, 2012 | FAM-RPARPAR peptide binding to NRP-1 | Neuropilin-1 (Homo sapiens), O14786;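 active means inhibition or corrected inhibition above about 18%, plus a signal ratio from 0.5 to 1.5, limit read from the data, passing the limit was not always enough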
Target sequence (O14786 whole entry, looked up): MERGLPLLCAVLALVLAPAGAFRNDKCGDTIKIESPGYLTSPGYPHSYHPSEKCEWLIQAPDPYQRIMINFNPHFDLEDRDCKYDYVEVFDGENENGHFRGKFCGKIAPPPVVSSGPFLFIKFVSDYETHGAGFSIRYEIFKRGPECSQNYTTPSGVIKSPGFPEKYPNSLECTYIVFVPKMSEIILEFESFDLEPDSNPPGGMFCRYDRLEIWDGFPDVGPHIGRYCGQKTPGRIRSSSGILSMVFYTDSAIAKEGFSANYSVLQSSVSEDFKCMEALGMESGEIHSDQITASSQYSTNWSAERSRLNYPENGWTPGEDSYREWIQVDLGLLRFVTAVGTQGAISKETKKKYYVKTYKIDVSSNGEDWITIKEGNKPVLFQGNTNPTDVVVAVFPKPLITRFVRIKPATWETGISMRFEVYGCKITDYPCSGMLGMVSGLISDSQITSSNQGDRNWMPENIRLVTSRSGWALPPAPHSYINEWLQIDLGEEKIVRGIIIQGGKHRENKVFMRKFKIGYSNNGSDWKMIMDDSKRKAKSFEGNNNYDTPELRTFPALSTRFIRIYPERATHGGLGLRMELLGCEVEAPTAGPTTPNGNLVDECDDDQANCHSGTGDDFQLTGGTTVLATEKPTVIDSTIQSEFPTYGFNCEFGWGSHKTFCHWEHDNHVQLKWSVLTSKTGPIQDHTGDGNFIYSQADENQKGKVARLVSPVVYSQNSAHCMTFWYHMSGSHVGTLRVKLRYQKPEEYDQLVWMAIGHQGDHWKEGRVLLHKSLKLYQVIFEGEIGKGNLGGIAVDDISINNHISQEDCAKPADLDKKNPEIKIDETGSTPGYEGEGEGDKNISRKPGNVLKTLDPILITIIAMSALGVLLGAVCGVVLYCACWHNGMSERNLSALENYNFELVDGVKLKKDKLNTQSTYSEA
proKLK7 act conf – proKLK7 zymogen activators, confirmation, biochemical, fluorescence intensity, triplicate. 3,200 tested, 68% active. shares compounds with KLK7 zymogen act. activation, % at 7 µM. AID 686949, 2013. purified proKLK7, EDANS-DABCYL substrate fluorescence; scaled: vehicle 0, mature enzyme 100;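 active means activation, as change over the incubation, above the mean of all tested compounds plus 3 SD, cut at about 13% in these data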
EDANS-DABCYL int – EDANS-DABCYL substrate optical interference, artefact control for kallikrein-7 zymogen activator project, biochemical, fluorescence intensity, high throughput. shares compounds with KLK7 zymogen act. no enzyme, 4 h; solvent 0%, active enzyme control 100%. activation, % at 7 µM. 3,200 tested, 80% active;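 active means activation above the all-compound mean plus 3 SD, ignoring values outside control-based bounds, cut at about 4.8% in these data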;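 further: value is the 4 h activation minus the activation read at time zero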
K7 EDANS ctr – EDANS fluorescence interference in dose response, no enzyme; AID 720493; shares compounds with KLK7 zymogen act; EC50, µM; 250 tested, 20% active; EDANS-DABCYL peptide fluorescence interference;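 active means compounds that raise the fluorescence signal in this interference counterscreen, with EC50 at or below 10 µM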;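 further: intact quenched peptide substrate alone read at 355 nm excitation and 520 nm emission; signal is fluorescence gain from T0 to T4 after four hours at room temperature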
Numbers without * were called inactive; i = inactive; . = not tested or not shown.

SMILES | PLC-gamma1 inh | KLK7 zymogen act | Tn6 DDE FP | PLC-beta3 inh | Tn7 DDE FP | CendR NRP1 mod | proKLK7 act conf | EDANS-DABCYL int | others
COc1ccc(/C=C/C(=O)NC2=NCCS2)cc1OC | -281 | 15* | 8 | -367 | 5 | 14 | 48* | 47*
CCn1c(SCC(=O)Nc2ccc(C(N)=O)cc2)nc2sc(C)c(C)c2c1=O | -1 | 0 | -3 | 3 | -4 | . | . | .
CCC(C)NC(=O)c1cc(-c2cccs2)nc2ccccc12 (stereo unspecified) | -412 | 26* | -1 | i | -2 | -7 | -15 | -27
CN(C)c1ccc(-c2cccc3nccn23)cc1 | i | 40* | -5 | i | 0 | 2 | 70* | 60* | K7 EDANS ctr=>70
COC(=O)Cc1nnn2c1[C@H](C)[C@H](c1cccc(OC)c1OC)OCC2 | 1 | 0 | 3 | 5 | -1 | . | . | .
COc1ccc(C)c(NC(=O)[C@@H]2CCCN2S(=O)(=O)c2cccc3cccnc23)c1 | 2 | . | 4 | 0 | -3 | . | . | .
NC(=S)N/N=C/c1ccccc1OC(=O)c1cc2ccccc2oc1=O | -89 | 42* | 6 | -163 | -4 | 2 | 228* | 200*
CCOC(=O)CC[C@@H]1CC[C@]2(CCCN(C(=O)c3ccc4ccccc4n3)C2)O1 | 0 | 0 | 1 | 0 | 0 | . | . | .
CCc1cc(=O)oc2c3c(cc(OCC(=O)NCc4ccccn4)c12)OC(C)(C)CC3 | i | 20* | -5 | i | -10 | -6 | -39 | -50
C#CCCN([C@@H](CC(C)C)C(=O)OC)S(=O)(=O)c1ccccc1Br | -2 | 1 | -11 | -1 | 5 | . | . | .
CC(C)(C)c1ccc(-c2nnc(SCC(=O)c3ccc([N+](=O)[O-])cc3)n2-c2ccc(Cl)cc2)cc1 | -2 | 1 | 10 | 0 | 10 | . | . | .
COC(=O)c1cc(-c2ccc(OC)cc2)n[nH]1 | -2 | 0 | 7 | -2 | -5 | 0 | . | .
COC(=O)C1=C(C)N(Cc2ccccc2C(F)(F)F)C(=NCc2cccc(C(F)(F)F)c2)NC1CCc1ccccc1 (stereo unspecified) | 0 | -1 | -7 | -1 | 3 | . | . | .
Cc1cc(-n2c(C)cc(C(=O)COc3ccc4ccc(=O)oc4c3)c2C)no1 | -79 | 59* | -1 | -123 | -3 | -32 | 44* | 54*
CC1=C(C#N)C(c2cccnc2)C2=C(CCCC2=O)N1 (stereo unspecified) | i | 17* | 0 | i | -6 | -8 | 51* | 64*
COC(=O)c1cc(-c2ccc(F)cc2OCc2ccccc2)c(=O)n2c1CCC2 | 7 | 0 | -8 | 0 | 5 | . | . | .
CC(=O)c1cc2cc(O)ccc2o1 | i | 83* | 1 | i | 0 | 4 | 71* | 64*
COCCN(CCOC)c1cc(C)c(C#N)c2nc3ccccc3n12 | i | 39* | -2 | i | 0 | 8 | 61* | 50* | K7 EDANS ctr=i
O=C(c1ccc(S(=O)(=O)N2CCOCC2)cc1)N1CCc2ccccc2C1 | 9 | 0 | -4 | 4 | -2 | -2 | . | .
Cc1c(CC(=O)N2CCN(C(=O)C3COc4ccccc4O3)CC2)c(=O)oc2c(C)c(O)ccc12 (stereo unspecified) | i | 39* | 5 | i | -8 | -3 | 70* | 70*
Nc1ccc2c(c1)[nH]c(=O)c1ccccc12 | i | 38* | -4 | i | -4 | 4 | 49* | 47*
O=C(OC12CCCN(C1)/C(=C/c1ccccc1)C2)C1CCCC1 (stereo unspecified) | 1 | 0 | 0 | -1 | -3 | . | . | .
O=C(c1cc2c(=O)n3ccccc3nc2s1)N1CCOCC1 | -396 | 17* | -4 | -498 | -6 | 6 | 68* | 68*
N#Cc1cc2c(=O)n3ccccc3nc2n(-c2ccc(Cl)cc2)c1=O | -77 | 3 | 5 | -90 | 5 | -103 | . | .
NC(=O)c1cccc2cc3ccccc3cc12 | i | 53* | -7 | i | -3 | 0 | 65* | 72*
SMILES | PLC-gamma1 inh | KLK7 zymogen act | Tn6 DDE FP | PLC-beta3 inh | Tn7 DDE FP | CendR NRP1 mod | proKLK7 act conf | EDANS-DABCYL int | others
CSCCCNC(=O)CN1C(=O)C2CCCCN2C(=O)c2ccccc21 (stereo unspecified) | 2 | 0 | 0 | 2 | 0 | . | . | .
CNC(=S)N/N=C/c1ccc(-c2ccc(Cl)c([N+](=O)[O-])c2)o1 | 3 | 0 | 3 | -2 | -1 | 2 | . | .
NC(=O)N/N=C/c1ccccc1OC(=O)c1cc2ccccc2oc1=O | -33 | 79* | -1 | -60 | -1 | -8 | 259* | 259*
C/C(=N\NC(=O)CNc1cccc2ccccc12)c1ccccc1 | -96 | 46* | 1 | -117 | 3 | -7 | 2 | 2
O=C(O)c1ccc(NC(=O)c2ccc3c(c2)C(=O)N(c2ccccc2)C3=O)cc1 | -10 | 0 | 0 | -6 | 1 | -2 | . | .
O=c1c2ccccc2oc2cc(NCCCN3CCOCC3)ccc12 | i | 75* | 2 | i | 1 | 24 | 65* | 64*
Cc1ccc(N=c2oc3cc(O)ccc3cc2C(N)=O)cc1 | i | 24* | 2 | i | 1 | -20 | 10 | 11*
CCOc1ccc(C2C3=C(CCCC3=O)Nc3nc(C(F)(F)F)nn32)cc1OC (stereo unspecified) | -7 | 44* | -1 | -3 | 6 | -2 | 52* | 58*
